Source: PubChem BioAssay
Apaf1 inhib = inhibitors of human Apaf-1 apoptosome, primary screen, biochemical, DEVD-Rh110 fluorescence, uHTS | inhibition, % at 20 µM | reconstituted apoptosome caspase-3 activity | actives 0.71% (n = 330,000) | Apoptotic protease-activating factor 1 (Homo sapiens), O14727; active = inhibition of at least 40% at 20 µM;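 note: plate controls were DMSO wells for no effect and DEVD-CHO caspase inhibitor wells for full effect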
Target sequence (O14727 whole entry, looked up): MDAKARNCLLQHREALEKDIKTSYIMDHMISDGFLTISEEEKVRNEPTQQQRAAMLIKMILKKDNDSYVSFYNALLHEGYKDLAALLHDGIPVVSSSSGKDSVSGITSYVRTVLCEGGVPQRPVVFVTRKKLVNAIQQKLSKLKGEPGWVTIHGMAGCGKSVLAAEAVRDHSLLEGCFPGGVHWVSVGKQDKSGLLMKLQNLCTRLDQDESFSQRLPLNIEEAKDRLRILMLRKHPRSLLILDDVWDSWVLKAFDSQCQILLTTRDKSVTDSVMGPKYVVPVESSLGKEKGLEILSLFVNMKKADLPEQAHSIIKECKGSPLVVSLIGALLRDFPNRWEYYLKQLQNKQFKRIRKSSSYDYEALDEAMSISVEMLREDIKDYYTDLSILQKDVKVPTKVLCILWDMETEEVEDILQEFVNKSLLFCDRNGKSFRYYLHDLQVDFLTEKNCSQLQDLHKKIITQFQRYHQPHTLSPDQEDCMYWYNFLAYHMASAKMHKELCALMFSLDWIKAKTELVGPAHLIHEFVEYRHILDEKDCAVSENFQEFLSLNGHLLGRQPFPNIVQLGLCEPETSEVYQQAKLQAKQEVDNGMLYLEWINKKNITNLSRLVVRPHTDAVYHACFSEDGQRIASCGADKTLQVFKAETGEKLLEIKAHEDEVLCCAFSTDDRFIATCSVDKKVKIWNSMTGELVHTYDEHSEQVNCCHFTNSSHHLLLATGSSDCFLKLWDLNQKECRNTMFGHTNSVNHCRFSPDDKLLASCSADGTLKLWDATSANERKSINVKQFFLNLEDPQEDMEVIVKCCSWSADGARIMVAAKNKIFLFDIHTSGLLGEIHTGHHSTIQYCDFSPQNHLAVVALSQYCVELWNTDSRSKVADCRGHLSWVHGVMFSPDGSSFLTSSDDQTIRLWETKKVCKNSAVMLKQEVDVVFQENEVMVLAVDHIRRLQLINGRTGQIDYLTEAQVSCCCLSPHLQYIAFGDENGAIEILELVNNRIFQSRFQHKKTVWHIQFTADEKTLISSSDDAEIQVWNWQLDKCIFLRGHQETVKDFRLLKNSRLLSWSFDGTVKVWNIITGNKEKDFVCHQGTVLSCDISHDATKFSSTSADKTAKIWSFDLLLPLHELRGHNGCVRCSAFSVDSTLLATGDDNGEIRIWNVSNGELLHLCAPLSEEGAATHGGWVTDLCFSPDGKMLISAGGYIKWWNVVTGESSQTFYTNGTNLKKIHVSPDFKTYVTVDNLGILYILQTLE
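System: reconstituted apoptosome with Apaf-1, cytochrome c, caspase-9, procaspase-3, dATP; Signal: Rh110 fluorescence intensity; Schedule: 30 min compound preincubation, 50 min activation, room temperature; Reagent: cytochrome c trigger plus (Z-DEVD)2-Rh110 caspase-3 substrate.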
SENP1 inh = human SENP1 catalytic domain inhibitors, primary screen, biochemical, FRET, uHTS; recombinant SENP1 catalytic domain, CyPet-SUMO1-YPet FRET cleavage; actives 0.21% (n = 360,000); inhibition, % at 10 µM;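 active = inhibition at least 30% at 10 µM, raw YFP signal under a set limit, fluorescence ratio 0.5 to 1.5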;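 note: 0% = enzyme with DMSO and 100% = no enzyme wells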
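Compound: 10 µM single point, 0.5% DMSO; Test system: hSENP1 catalytic domain, recombinant; Timing: 50 min reaction at room temperature; Technique: FRET, CFP and YFP emission; Control set: no-enzyme wells low, DMSO-plus-enzyme wells high control.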
SENP8 block-1 = human SENP8 protease inhibitors, primary screen, biochemical, fluorescence, Nedd8 protein substrate, uHTS. Sentrin-specific protease 8 (Homo sapiens), Q96LD8. recombinant SENP8. inhibition, % at 20 µM. actives 0.64% (n = 360,000). AID 602440, 2012; in the data active = inhibition mostly above about 40%, no sharp cut-off; inactive = mostly below about 27%
SENP6 block = SENP6 protease inhibitors, primary screen, biochemical, luminescence, uHTS; Sentrin-specific protease 6 (Homo sapiens), Q9GZR1; Recombinant SENP6 catalytic domain, aminoluciferin luminescence; inhibition, % at 10 µM; actives 1.8% (n = 330,000); AID 2599, 2010;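 active = inhibition above about 50% at the single tested dose, limit read from the data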;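 note: plate controls were DMSO wells with enzyme for no effect and DMSO wells lacking enzyme for full effect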
SENP8 block-2 = SENP8 protease inhibitors, primary screen, biochemical, luminescence; inhibition, % at 10 µM; purified SENP8, Z-RLRGG-aminoluciferin cleavage; actives 1.2% (n = 330,000); AID 2540, 2010; in the data active = inhibition above about 50%
SENP7 block = SENP7 protease inhibitors, primary screen, biochemical, luminescence, uHTS. actives 1.5% (n = 330,000). recombinant SENP7, Z-RLRGG-aminoluciferin luminescence, 40 min. AID 434973, 2010. inhibition, % at 5 µM;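 active = inhibition above about 50% at the single test dose, limit read from the data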;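 note: plate controls were DMSO with enzyme for no effect and no enzyme buffer wells for full effect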
Numbers without * were called inactive; x = not tested or not shown. In the library only some 2.9% were active in any assay of this set; here they are far more common.

SMILES	Apaf1 inhib	SENP1 inh	SENP8 block-1	SENP6 block	SENP8 block-2	SENP7 block
O=C(NCc1ccccc1)c1ccc2c(=O)[nH]c3c(C(=O)NCC4CCCO4)sc(=S)n3c2c1 (centres undefined)	5	38*	17	31	13	-1
Cc1ccc2nc(-c3ccc(SCC(=O)Nc4ccc5c(c4)OCCO5)nc3)[nH]c2c1	2	0	-372	-27	-11	51*
CCCCCNC(=O)c1ccc2c(=O)[nH]c3c(C(=O)NCC4CCCO4)sc(=S)n3c2c1 (centres undefined)	7	52*	30	13	28	2
CC(=O)[C@@H]1[C@@H]2C(=O)N(c3ccc(F)c(Cl)c3)C(=O)[C@@H]2C2c3ccccc3C=CN21 (some centres undefined)	72*	x	x	11	15	19
CCN(CC)Cc1nc2nc(Cl)c(Cl)nc2[nH]1	x	-33	-54	x	x	x
N#CC1(NC(=O)COc2ccc(C(N)=O)cc2)CCCC1	2	-1	4	13	2	2
Cc1ccc(N(Cc2ccccc2)C(=O)CSC(C)C(=O)Nc2cc(C)on2)cc1 (centres undefined)	x	1	25	x	x	x
CN1C(=O)C(N=Nc2ccccc2C(=O)O)N(C)C1=S (centres undefined)	4	56*	13	89*	86*	22
COCCNC(=O)C1CCCN(C(=O)COc2ccc(Cl)cc2Cl)CC1 (centres undefined)	x	1	17	x	x	x
CCOc1ccccc1N1CCN(C2=C(NS(=O)(=O)c3cccs3)C(=O)c3ccccc3C2=O)CC1	36	-3	38	23	7	10
O=C(Nc1ccc(S(=O)(=O)NCc2ccccc2)cc1)c1ccc(Br)o1	-4	1	24	3	-3	-5
COc1ccc(-n2c(C)c([N+](=O)[O-])c3ccc(O)c(CN(C)C)c32)cc1	19	1	42*	-12	-10	-8
COc1ccc(Cl)cc1C(=O)Nn1cnnc1	-19	1	6	12	6	-5
O=C1NC[C@H](CCCCN2C[C@H](Cc3ccccc3)N(CC3CCCCC3)C(=O)C2=O)N(CCc2ccccc2)C1=O	x	-6	10	x	x	x
Cc1ccc(NS(=O)(=O)c2cc([N+](=O)[O-])ccc2NNC(=S)Nc2cc(C)ccc2C)c(C)c1	26	62*	33	8	-1	5
Cc1cccc(C)c1NC(=S)/C(=C(\[O-])c1cccs1)[n+]1ccccc1	-1	-5	14	0	-5	5
O=C(NC1CC2CCC(C1)N2Cc1ccccc1)c1ccccc1Cl (centres undefined)	-6	-3	1	10	12	0
CCOC(=O)C1=C[C@@H](c2ccccc2)N(S(=O)(=O)c2ccc(C)cc2)[C@H]1c1ccc(F)cc1	x	0	13	x	x	x
CC1CN(C(=O)c2ccc(CNS(=O)(=O)c3cccc(Cl)c3)cc2)CC(C)O1 (centres undefined)	7	1	8	-16	-3	-1
N#C/C(=C(/O)COc1ccc(Cl)cc1)c1nc2ccccc2s1	6	0	7	93*	81*	1
Oc1cccc(CN2CCOCC2)c1O	x	1	36	x	x	x
CCN(CC)C(=O)C1=C(C)N(Cc2ccccc2)C(=O)C(CC(=O)NCCc2ccccn2)C1 (centres undefined)	x	-3	2	x	x	x
CCN(CC)C(=O)C1=C(C)N(CCCN2CCCC2=O)C(=O)C(CC(=O)NCCN2CCOCC2)C1 (centres undefined)	x	3	5	x	x	x
CN1C(=O)/C(=C\c2cc(N=Nc3ccccc3)ccc2O)SC1=S	14	8	49*	32	31	11
CCOC(=O)c1[nH]c2ccc(Br)cc2c1NC(=O)CCN1CCCC(C)C1 (centres undefined)	97*	x	x	-18	-2	6
SMILES	Apaf1 inhib	SENP1 inh	SENP8 block-1	SENP6 block	SENP8 block-2	SENP7 block
COc1ccc(C(=O)CNc2ccc3ccccc3c2)cc1	6	-39	-358	46	6	2
CN(C)S(=O)(=O)c1ccc(Cl)c(NC(=O)COC(=O)CCC2CCCCC2)c1	21	3	18	-11	-13	-5
O=C(Nc1ccccc1)Nc1cccc(Cl)c1Cl	5	0	17	74*	30	55*
CSc1nnc(-c2ccc(F)cc2)o1	-2	0	6	-3	2	17
O=C(N/N=C/c1c[nH]c2ccc(Br)cc12)c1ccc2c(c1)OCO2	14	1	-80	-11	6	5
Cc1cc(N2CCN(C)CC2)ccc1NC(=O)c1ccc(-c2ccc(Cl)cc2)o1	42*	-4	-15	-6	-3	2
CN1CCN(c2ccccc2NC(=O)c2ccc(-c3ccc(Cl)c(Cl)c3)o2)CC1	46*	-2	-27	-9	1	6
CC1=CC2=C(C=O)C(=O)C(C)(O)C(O)C2=CO1 (centres undefined)	x	-63	-110	x	x	x
CCCN(CC(=O)Nc1ccccc1OC)C(=O)c1cc(S(=O)(=O)NCc2ccccc2)ccc1C	62*	2	9	3	-1	6
O=C(c1ccco1)[C@@H]1[C@@H]2C(=O)N(c3ccc(F)cc3)C(=O)[C@@H]2C2c3ccccc3C=CN21 (some centres undefined)	83*	x	x	47	34	32
CCN(CC)CCOC(=O)c1ccc(NC(=O)CCCN2C(=O)/C(=C\c3cccs3)SC2=S)cc1	60*	5	35	-7	-21	-11
CC(CCC(C)C(C)(C)C)[C@@H]1CC[C@H]2C3C[C@H](OS(O)(=S)=S)[C@H]4C[C@H](OS(O)(=S)=S)[C@@H](OS(O)(=S)=S)C[C@]4(C)[C@H]3CC[C@]12C (some centres undefined) (tested in a mixture with another compound)	87*	-8	1	-2	54*	8
CC(C)COc1cccc(C(=O)Nc2ccc(N3CCOCC3)cc2N2CCOCC2)c1	32	1	12	-13	11	1
Oc1c(CN2CCOCC2)cc(CN2CCOCC2)c(O)c1O	x	13	52*	x	x	x
COc1c(OC(C)=O)c(=O)n2c3ccccc3c3ccnc1c32	-2	69*	-198	8	6	-1
COc1ccc(NC(C)c2cc(Cl)ccc2O)cc1 (centres undefined)	-3	0	47*	-12	-6	-5
Cc1ccc(C(=O)N2C(=O)c3cccc(N)c3C2=O)o1	-2	-36	-108	82*	-2	4
O=C(Nc1ccccc1Cl)c1cccc(COc2cc(Cl)ccc2Cl)c1	12	3	23	9	5	-3
COc1ccc(Br)cc1/C=N/Nc1cccc(C(=O)O)c1	7	-14	-40	5	-5	8
COc1ccc(-c2cc(C(=O)NC(Cc3cc4ccccc4[nH]3)C(=O)O)c(C)o2)cc1OC (centres undefined)	4	2	1	17	1	3
COc1ccc(/C=C/C(=O)c2cc3c(cc2N)OCO3)cc1	3	-5	0	95*	96*	96*
